PMC10841594 (Cell chemical biology, 2023)

Tests used:
ferroportin = experiment: Immunohistochemical staining for ferroportin; assay type: in vivo, mouse; conditions: for ferroportin staining in liver vs untreated controls: livers of the mice imaged with FeAL-1
Method in brief: (§1)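 Tissues fixed in 4% paraformaldehyde, paraffin-embedded and cut into 4-µm sections. Liver, heart and tumor sections stained with anti-4-HNE (1:500) or anti-ferroportin (1:500). Liver and heart came from imaged mice: untreated, hepcidin 50 µg/mouse/day for 3 days, or doxorubicin 10 mg/kg IP once 5 days prior. Staining intensity quantified by IHC Profiler in ImageJ (liver/heart n=3 per condition).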

4-hydroxynonenal (4-HNE) = experiment: Immunohistochemical staining for 4-HNE; assay type: in vivo, mouse
Method in brief: as §1

non-heme iron = conditions: DOX-treated mice, ex vivo methodology ref 16; cited from earlier work
[1] = tested on: luciferase-expressing PDA and colon cancer cell lines; experiment: Cellular bioluminescence assays with FAC, BPY or hepcidin pre-treatment; assay type: cell-based
Method in brief: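 Cells stably expressing firefly/Renilla luciferase (lentiviral, puromycin-selected) in DMEM with 10% FBS, plated to reach 75% confluence and assayed two days after plating. Serum-free DMEM with FAC for 60 min at 37 °C, optionally BPY for 30 min. Hepcidin-25 (1, 2, 4 µg/mL) given 16 h beforehand. Probe at 75 µM in Ca/Mg-free HBSS for 25 min, IVIS imaging at 30 min. D-luciferin (25 µM, 5 min) control.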

MIA PaCa-2 tumors = experiment: Dual-reporter orthotopic PDA xenograft imaging with FeAL-1; assay type: in vivo, mouse
SW1990 tumors = experiment: as above; assay type: in vivo, mouse
FC1245 tumors = experiment: as above; assay type: in vivo, mouse
[2] = Storage stability of FeAL-1 powder; assay type: physicochemical; conditions: stored as a powder at −20 °C under argon
[3] = UPLC-MS Fe2+-fragmentation assay
Method in brief: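 Test compound at 40 µM final in 50 mM Tris-HCl pH 7.4/DMSO (9:1) with sodium ascorbate and ascorbic acid, each 2 mM final. Held 1 min at 37 °C, then sampled as the hemin-free control. Hemin added to 400 µM final and the mixture stirred at 37 °C. Aliquots taken at set time points over 62 min and analysed by UPLC-MS with UV at 303 nm.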

[4] = Cell-free metal selectivity assay; assay type: biochemical
MiaPaca2-luc cells = experiment: Cellular assay comparing FeAL-1 and ICL-1 response; assay type: cell-based, human; conditions: 20 μM probe, FAC 2 hours, imaged after 15 min
SW-1990-luc cells = experiment: Cellular assay comparing FeAL-1 and ICL-1 response; assay type: cell-based, human; conditions: 20 μM probe, FAC 2 hours, imaged after 15 min
[5] = Pharmacokinetic study, plasma LC-MS/MS; assay type: in vivo, C57BL6 mice; conditions: C57BL/6, mouse, ip, 20 mg/kg
Method in brief: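 Healthy C57BL/6 mice received a single IP dose at 20 mg/kg (2.5 mL/kg; 15 mice per group). Composite plasma sampling, n=3 per timepoint: orbital bleed under isoflurane at 5, 10, 15, 30 and 45 min, then terminal vena cava bleed under CO2 at 1, 2, 3, 4 and 7 h. Blood collected into EDTA and centrifuged to plasma.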

[6] = hepcidin 50 μg/mouse for three days
[7] = untreated tumor-bearing mice, FeAL-1 36 mg/kg IP

COc1cccc2c1C(=O)c1c(O)c3c(c(O)c1C2=O)C[C@@](O)(C(=O)CO)C[C@@H]3O[C@H]1C[C@H](N)[C@H](O)[C@H](C)O1 [DOX, doxorubicin]
ferroportin staining in liver vs untreated controls (ferroportin): reduced ferroportin staining
4-HNE staining in heart tissue vs untreated controls (4-hydroxynonenal (4-HNE)): increased 4-HNE staining
4-HNE staining in liver vs control group (4-hydroxynonenal (4-HNE)): increased staining for 4-HNE
elevation of non-heme iron in liver, spleen, kidneys and blood (non-heme iron): ≤ 2 fold

hepcidin: hepatic peptide hormone, negative regulator of the iron export protein ferroportin
effect of hepcidin pre-treatment on FeAL-1 signal ([1]; hepcidin 1, 2 and 4 μg/mL, 16 hours, FeAL-1 75 μM): corresponding increase in FeAL-1 signal across all cell lines
FeAL-1 Fluc/Rluc response after hepcidin pre-treatment (MIA PaCa-2 tumors; [6]): ~ 5
FeAL-1 Fluc/Rluc response, hepcidin-treated vs untreated controls (MIA PaCa-2 tumors; [6]): 2–3 fold
FeAL-1 Fluc/Rluc response after hepcidin pre-treatment (SW1990 tumors; [6]): ~ 5
FeAL-1 Fluc/Rluc response, hepcidin-treated vs untreated controls (SW1990 tumors; [6]): 2–3 fold
effect of hepcidin treatment on tumor LIP (FC1245 tumors; [6]): measurably increased LIP in FC1245 tumors
tumoral ferroportin expression vs untreated control animal (ferroportin; FC1245 tumors, single comparison): decreased tumoral ferroportin expression
ferroportin staining in liver vs untreated controls (ferroportin): reduced ferroportin staining
4-HNE staining of tumors, treated vs untreated controls (4-hydroxynonenal (4-HNE); FC1245 tumors): not significantly different
4-HNE staining in heart tissue vs untreated controls (4-hydroxynonenal (4-HNE)): but not hepcidin-treated mice, showed increased 4-HNE staining
4-HNE staining in liver vs control group (4-hydroxynonenal (4-HNE)): increased staining for 4-HNE

CN(CCN(C)C(=O)O[C@@H]1CCC[C@]2(C1)OOC1(O2)C2CC3CC(C2)CC1C3)C(=O)Oc1ccc2nc(C3=N[C@@H](C(=O)O)CS3)sc2c1 (stereo partly drawn) [FeAL-1, (S)-2-(6-(((2-(((((R,R)-dispiro[adamantane-2,3’-[1,2,4]trioxolane-5’,1’’-cyclohexan]-3’’-yl)oxy)carbonyl)(methyl)amino)ethyl)(methyl)carbamoyl)oxy)benzo[d]thiazol-2-yl)-4,5-dihydrothiazole-4-carboxylic acid]
stability on storage [2]: stable over several months
stability in assay media lacking hemin ([3]; control without hemin): stable in assay media lacking hemin
time point by which FeAL-1 is completely consumed ([3]; reaction media containing ferrous hemin, 37 °C): ≤ 1 min
time point at which released D-luciferin is detected ([3]; reaction media containing ferrous hemin, second time point): 12 min
luminescence response with Fe^2+ as ferrous ammonium sulfate (FAS) ([4]; 2.5 μM FeAL-1, 2 hours incubation, then 10 μg/mL luciferase): robust luminescence response
iron-dependent luminescent response compared with ICL-1 (MiaPaca2-luc cells): stronger iron-dependent luminescent response from FeAL-1 than from ICL-1
iron-dependent luminescent response compared with ICL-1 (SW-1990-luc cells): stronger iron-dependent luminescent response from FeAL-1 than from ICL-1
bioluminescent signal in response to FAC supplementation ([1]; larger panel of cell lines): robust bioluminescent signal
bioluminescence response with BPY iron chelator treatment ([1]; with or without FAC): expected reduction in bioluminescence response
Cmax [5]: 5.91 µM
Tmax [5]: 1 h
normalized FeAL-1 Fluc/Rluc response (MIA PaCa-2 tumors; [7]): ~ 2.1
normalized luminescence signal in tumor relative to healthy liver (MIA PaCa-2 tumors; vs livers of non-tumor bearing mice): ~ 10 fold
normalized FeAL-1 Fluc/Rluc response (SW1990 tumors; [7]): ~ 1.7
normalized FeAL-1 Fluc/Rluc response (FC1245 tumors; [7]): ~ 0.7

O=C(O)[C@H]1CSC(c2nc3ccc(O)cc3s2)=N1 [D-luciferin]
luminescent response of D-luciferin with increasing Fe^2+ ([4]; control experiment, D-luciferin instead of FeAL-1): not affected by increasing concentrations of Fe^2+
